Assay results collected from several papers.
Protocols differ between the studies behind these lines.
Target: Mitogen-activated protein kinase 11 (MAPK11, Homo sapiens, UniProt Q15759)

Structure (SMILES) | observed | method | concentration | remaining binding
COc1cc(-c2cn(C3CCc4ccccc4N(CC(F)(F)F)C3=O)nn2)ccc1-n1ccc(C)n1 (stereo not shown) | cell-free assay | competition with immobilised ligand | 1 µM | 82%
O=C(NCC1CCOCC1)c1n[nH]cc1NC(=O)c1c(F)cccc1F | binding | competition with immobilised ligand | 1 µM | 96%
C[C@@H](c1ccc(-n2cnc3c(N)ncnc32)cc1)N1CCc2nn(C)c(Cc3ccccc3)c2C1=O | binding | competition with immobilised ligand | 0.1 µM | 92%
O=C(c1ccc(Nc2ncc(Cl)c(-c3cc4ccccc4s3)n2)cc1)N1CCC(N2CCCC2)CC1 | binding | competition with immobilised ligand | 1 µM | 82%
CN(c1nccc(-c2cnn3ncccc23)n1)C1CC1 | binding |  | 1 µM | 89%
CC(=O)N1CCC(c2ccc(C(=O)NC3=NCCN3)cc2C(F)(F)F)CC1 | cell-free assay | competition with immobilised ligand | 1 µM | 98%
COc1ncc2cc3ccccc3nc2c1C#N | cell-free assay | competition with immobilised ligand | 5 µM | 92%
CN(CCCC(F)(F)F)c1nccc(-c2cnn3ncccc23)n1 | binding | competition with immobilised ligand | 1 µM | 93%
COc1cnc(Nc2cccc(S(N)(=O)=O)c2)nc1N1CCN(c2ccccc2)C(=O)C1 | binding | competition with immobilised ligand | 1 µM | 100%
CCN1CCN(Cc2ccc(C(=O)Nc3ccc(C)c(Oc4ccc5c(c4)CC(=O)N5)c3)cc2C(F)(F)F)CC1 | binding | competition with immobilised ligand | 1 µM | 7%
O=C(NCCCN1CCOCC1)c1ccc(Nc2ncc(Cl)c(-c3ccc(Cl)s3)n2)cc1 | binding | competition with immobilised ligand | 1 µM | 98%
CCS(=O)(=O)c1cc2cc(C[C@](O)(CC(C)(C)c3ccc(F)cc3C(N)=O)C(F)(F)F)[nH]c2cn1 | cell-free assay | competition with immobilised ligand | 1 µM | 100%
C[C@H]1CCN(c2nccc(-c3cnn4ncccc34)n2)C1 | binding | competition with immobilised ligand | 1 µM | 55%
CN(C)CC#Cc1ccc(OCCCc2sc(N3CCc4cccc(C(=O)Nc5nc6ccccc6s5)c4C3)nc2C(=O)O)c(F)c1 | cell-free assay | competition with immobilised ligand | 1 µM | 100%
O=C(NCCCN1CCOCC1)c1ccc(Nc2nccc(-c3cc4ccccc4s3)n2)cc1 | binding | competition with immobilised ligand | 1 µM | 98%
CN(C)c1ncc(F)c(-c2cnn3ncccc23)n1 | binding | competition with immobilised ligand | 1 µM | 100%
NS(=O)(=O)c1cc(NC(=O)C2(c3ccccc3Cl)CC2)ccc1Oc1cccc(Cl)c1 | cell-free assay | competition with immobilised ligand | 1 µM | 68%
C[C@@H]1CN(c2ccc3ncc(-c4ccc5[nH]nc(C6CC6)c5c4)n3n2)C[C@H](C)O1 | binding | competition with immobilised ligand | 50 nM | 100%
N#Cc1ccccc1CSc1nnc2c(n1)[nH]c1ccccc12 | binding | competition with immobilised ligand | 10 µM | 94%
Cc1cc(C)c(-n2ccn3nc(-c4cccnc4)cc23)cc1NC(=O)c1cc(C#N)cc(S(F)(F)(F)(F)F)c1 | cell-free assay | competition with immobilised ligand | 0.1 µM | 93.4%
COc1ccnn2ncc(-c3ccnc(N(C)C)n3)c12 | binding | competition with immobilised ligand | 1 µM | 92%
C=CC(=O)N1CCC(C(=O)NCC(=O)N2CCN(c3nc(-c4cnc(N)nc4C(F)F)nc(N4CCOCC4)n3)CC2)CC1 | binding | competition with immobilised ligand | 1 µM | 89%
